Reference: ChEMBL document CHEMBL2034822, “HPLC-ESIMS(n) profiling, isolation, structural elucidation, and evaluation of the antioxidant potential of phenolics from Paepalanthus geniculatus” (J Nat Prod, 2012)
Active and inactive are the calls of the source. No cut-off for these calls is given here.

Legend:
PC-3 [1] = experiment: Antioxidant activity in human PC3 cells assessed as decrease in t-BuOOH-induced ROS elevation at 1 to 10 uM incubated for 24 hrs prior to t-BuOOH-challenge measured after 30 mins by dichlorofluorescein-based flow cytometric analysis; assay type: functional, cell-based
In short: (§1)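 PC3 cells grown in DMEM with 2 mM L-glutamine, 10% heat-inactivated FBS and 1% pen/strep at 37 °C, then exposed to compound for 24 h. Exposed to 300 μM t-BuOOH for 30 min at 37 °C, washed, resuspended at 2 × 10^5 cells/ml in HBSS with 10 μM DCFH-DA for 20 min at 37 °C. DCF read by flow cytometry (FL1-H). Mean ± SEM of three experiments in triplicate; ANOVA with Bonferroni.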

PC-3 [2] = experiment: Cytotoxicity against human PC3 cells; assay type: cell-based
[3] = Antioxidant activity against ABTS radical assessed as trolox equivalents by TEAC assay; assay type: functional
In short: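 ABTS radical cation diluted in PBS pH 7.4 to A734 0.70, equilibrated at 30 °C, then added to sample solutions in MeOH at 0.3, 0.5, 1 and 1.5 concentration. Inhibition of A734 versus MeOH blank, run in triplicate, plotted against concentration alongside Trolox standard. TEAC = Trolox concentration equivalent in capacity to 1 mM compound.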

PC-3 [4] = experiment: Antioxidant activity in human PC3 cells assessed as decrease in t-BuOOH-induced ROS elevation at 10 uM incubated for 24 hrs prior to t-BuOOH-challenge measured after 30 mins by dichlorofluorescein-based flow cytometric analysis; assay type: functional, cell-based; in short: as §1

Structure (SMILES) | Activity (PC-3 [1]) | Activity (PC-3 [2]) | Activity [3] | Activity (PC-3 [4])
COc1c2cc(O)cc(O[C@@H]3O[C@H](CO[C@@H]4O[C@H](CO)[C@@H](O)[C@H](O)[C@H]4O)[C@@H](O)[C@H](O)[C@H]3O)c2c(O)c2c(=O)oc(C)cc12 | inactive | Non-toxic | 1.04 mM | 
COc1c(O)cc2oc(-c3ccc(O)cc3)c(O[C@@H]3O[C@H](CO[C@@H]4O[C@@H](C)[C@H](O)[C@@H](O)[C@H]4OC(C)=O)[C@@H](O)[C@H](O)[C@H]3O)c(=O)c2c1O | inactive | Non-toxic | 1 mM | 
COc1c2cc(O)cc(O[C@@H]3O[C@H](CO)[C@@H](O)[C@H](O)[C@H]3O)c2c(O)c2c(=O)oc(C)cc12 | inactive | Non-toxic | 0.898 mM | 
COc1cc(O[C@H]2O[C@H](CO[C@H]3O[C@H](CO)[C@@H](O)[C@H](O)[C@H]3O)[C@@H](O)[C@H](O)[C@H]2O)c2c(O)c3c(=O)oc(C)cc3c(OC)c2c1 | inactive | Non-toxic | 0.706 mM | 
COc1c(O)cc2oc(-c3ccc(O)cc3)c(O[C@@H]3O[C@H](COC(=O)/C=C/c4ccc(O)cc4)[C@@H](O)[C@H](O)[C@H]3O)c(=O)c2c1O | inactive | Non-toxic | 1.28 mM | 
COc1c(O)cc2oc(-c3ccc(O)cc3)c(O[C@@H]3O[C@H](CO[C@@H]4O[C@@H](C)[C@H](O)[C@@H](O)[C@H]4O)[C@@H](O)[C@H](O)[C@H]3O)c(=O)c2c1O |  | Non-toxic | 2.06 mM | Active
COc1c(O)cc2oc(-c3ccc(O)cc3)c(O[C@@H]3O[C@H](CO[C@@H]4O[C@@H](C)[C@H](O)[C@@H](OC(C)=O)[C@H]4OC(C)=O)[C@@H](O)[C@H](O)[C@H]3O)c(=O)c2c1O | inactive | Non-toxic | 1.4 mM | 
COc1c(O)cc2oc(-c3ccc(O)cc3)c(O[C@@H]3O[C@H](CO)[C@@H](O)[C@H](O)[C@H]3O[C@@H]3O[C@@H](C)[C@H](O)[C@@H](O)[C@H]3O)c(=O)c2c1O | inactive | Non-toxic | 1.53 mM | 
COc1c(O)cc2oc(-c3ccc(O)cc3)c(O[C@@H]3O[C@H](COC(=O)[C@H]4[C@H](c5ccc(O)cc5)[C@H](C(=O)OC[C@H]5O[C@@H](Oc6c(-c7ccc(O)cc7)oc7cc(O)c(OC)c(O)c7c6=O)[C@H](O)[C@@H](O)[C@@H]5O)[C@H]4c4ccc(O)cc4)[C@@H](O)[C@H](O)[C@H]3O)c(=O)c2c1O [GENICULATIN] | inactive | Non-toxic | 0.738 mM | 
COc1c(O)cc2oc(-c3ccc(O)cc3)c(O[C@@H]3O[C@H](CO[C@@H]4O[C@@H](C)[C@H](OC(C)=O)[C@@H](O)[C@H]4O)[C@@H](O)[C@H](O)[C@H]3O)c(=O)c2c1O | inactive | Non-toxic | 0.968 mM | 
COc1cc(O[C@H]2O[C@H](CO[C@@H]3O[C@H](CO)[C@@H](O)[C@@H](O)[C@H]3O)[C@@H](O)[C@H](O)[C@H]2O)c2c(O)c3c(=O)oc(C)cc3c(OC)c2c1 | inactive | Non-toxic | 0.57 mM | 
COc1c(O)cc2oc(-c3ccc(O)c(O)c3)c(O[C@@H]3O[C@H](CO[C@@H]4O[C@@H](C)[C@H](OC(C)=O)[C@@H](O)[C@H]4OC(C)=O)[C@@H](O)[C@H](O)[C@H]3O)c(=O)c2c1O | inactive | Non-toxic | 1.21 mM | 
COc1c(O)cc2oc(-c3ccc(O)c(O)c3)c(O[C@@H]3O[C@H](CO[C@@H]4O[C@@H](C)[C@H](OC(C)=O)[C@@H](O)[C@H]4O)[C@@H](O)[C@H](O)[C@H]3O)c(=O)c2c1O |  | Non-toxic | 2.16 mM | Active
COc1cc(/C=C/C(=O)OC[C@H]2O[C@@H](Oc3c(-c4ccc(O)cc4)oc4cc(O)c(OC)c(O)c4c3=O)[C@H](O)[C@@H](O)[C@@H]2O)ccc1O | inactive | Non-toxic | 0.984 mM | 
COc1c(O)cc2oc(-c3ccc(O)c(O)c3)c(O[C@@H]3O[C@H](CO[C@@H]4O[C@@H](C)[C@H](O)[C@@H](O)[C@H]4O)[C@@H](O)[C@H](O)[C@H]3O)c(=O)c2c1O |  | Non-toxic | 2.02 mM | Active
COc1c(O)cc2oc(-c3ccc(O)c(O)c3)c(O[C@@H]3O[C@H](CO)[C@@H](O)[C@H](O)[C@H]3O)c(=O)c2c1O | inactive | Non-toxic | 0.525 mM | 
COc1c(O)cc2oc(-c3ccc(O)cc3)c(O[C@@H]3O[C@H](CO)[C@@H](O)[C@H](O)[C@H]3O)c(=O)c2c1O | inactive | Non-toxic | 1.27 mM | 
O=c1c(O[C@@H]2O[C@H](CO)[C@@H](O)[C@H](O)[C@H]2O)c(-c2ccc(O)c(O)c2)oc2cc(O)cc(O)c12 |  |  | 1.78 mM | 
O=c1c(O)c(-c2ccc(O)c(O)c2)oc2cc(O)cc(O)c12 |  |  | 1.87 mM | 
COc1cc2oc(-c3ccc(O)c(O)c3)c(O[C@@H]3O[C@H](CO[C@@H]4O[C@@H](C)[C@H](O)[C@@H](O)[C@H]4O)[C@@H](O)[C@H](O)[C@H]3O)c(=O)c2c(O)c1O | inactive | Non-toxic | 1.54 mM | 
O=c1c(O[C@@H]2O[C@H](CO)[C@@H](O)[C@H](O)[C@H]2O)c(-c2ccc(O)cc2)oc2cc(O)cc(O)c12 |  |  | 1.18 mM | 
COc1c(O)cc2oc(-c3ccc(O)c(O)c3)c(O[C@@H]3O[C@H](CO[C@@H]4O[C@@H](C)[C@H](O)[C@@H](O)[C@H]4OC(C)=O)[C@@H](O)[C@H](O)[C@H]3O)c(=O)c2c1O | inactive | Non-toxic | 1.37 mM | 
